Measured values as given in ChEMBL document CHEMBL1155990, “Synthesis of novel pyrazole carboxamide derivatives and discovery of modulators for apoptosis or autophagy in A549 lung cancer cells” (2009).
Activity calls are given as the source filed them. The rule behind the calls is not given here.

How the values were obtained:
A549 [1] = test: Induction of necrosis in human A549 lung cancer cells assessed as LDH activity at 20 uM after 48 hrs; format: functional, cell-based
Method in brief: (§1)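 A549 cells treated at 10 or 20 µM for 48 h; LDH activity measured in culture medium as necrosis marker; compared with control, n = 4.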

A549 [2] = test: Induction of autophagy in human A549 lung cancer cells assessed as acidic vesicle level at 20 uM after 24 hrs by acridine orange staining; format: functional, cell-based
Method in brief: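 A549 cells treated 24 h; acidic cellular compartment volume visualized by acridine orange staining under fluorescence microscope (200×); compared with control, n = 3.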

A549 [3] = test: Effect on human A549 lung cancer cell morphology assessed as vacuolation of cells at 20 uM after 48 hrs relative to control by inverted phase contrast microscopy; format: functional, cell-based
Method in brief: (§2)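 A549 cells treated at 20 µM; morphology photographed at 200× under an inverted phase contrast microscope.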

A549 [4] = test: Effect on human A549 lung cancer cell morphology assessed as vacuolation of cells at 20 uM after 24 hrs by inverted phase contrast microscopy; format: functional, cell-based; method in brief: as §2
A549 [5] = test: Anticancer activity against human A549 lung cancer cells assessed as decrease in cell viability at 10 uM after 24 hrs relative to control by MTT assay; format: functional
Method in brief: (§3)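 A549 cells exposed to compound in culture medium; viability measured by MTT assay and expressed as % of untreated control (100%).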

A549 [6] = test: Anticancer activity against human A549 lung cancer cells assessed as decrease in cell viability at 10 uM after 48 hrs relative to control by MTT assay; format: functional; method in brief: as §3
A549 [7] = test: Induction of necrosis in human A549 lung cancer cells assessed as LDH activity at 10 uM after 48 hrs; format: functional, cell-based; method in brief: as §1
A549 [8] = test: Anticancer activity against human A549 lung cancer cells assessed as decrease in cell viability at 20 uM after 24 hrs relative to control by MTT assay; format: functional, cell-based; method in brief: as §3
A549 [9] = test: Anticancer activity against human A549 lung cancer cells assessed as decrease in cell viability at 20 uM after 48 hrs relative to control by MTT assay; format: functional; method in brief: as §3
A549 [10] = test: Effect on human A549 lung cancer cell morphology assessed as rounding and detachment of cells at 20 uM after 48 hrs relative to control by inverted phase contrast microscopy; format: functional, cell-based; method in brief: as §2
A549 [11] = test: Effect on human A549 lung cancer cell morphology assessed as rounding and detachment of cells at 20 uM after 24 hrs by inverted phase contrast microscopy; format: functional, cell-based; method in brief: as §2
A549 [12] = test: Induction of apoptosis in human A549 lung cancer cells assessed as nuclear DNA fragmentation at 20 uM after 48 hrs by hoechst 33258 staining; format: functional, cell-based
Method in brief: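 A549 cells treated at 20 µM for 48 h; chromatin condensation and DNA fragmentation visualized by Hoechst 33258 staining under fluorescence microscope (200×); compared with control, n = 3.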

| Structure (SMILES) | Activity (A549 [1]) | Activity (A549 [2]) | Activity (A549 [3]) | Activity (A549 [4]) | Activity (A549 [5]) | Activity (A549 [6]) | Activity (A549 [7]) | Activity (A549 [8]) | Activity (A549 [9]) | Activity (A549 [10]) | Activity (A549 [11]) | Activity (A549 [12]) |
| --- | --- | --- | --- | --- | --- | --- | --- | --- | --- | --- | --- | --- |
| CC(C)(C)c1ccc(Cn2nc(-c3ccc(Cl)cc3)cc2C(=O)NCCc2ccc(F)cc2)cc1 | inactive | Active | Active | Active | Active | Active | inactive | Active | – | – | – | – |
| CC(C)(C)c1ccc(Cn2nc(-c3ccccc3)cc2C(=O)NCCc2ccccc2)cc1 | – | – | – | – | inactive | inactive | – | inactive | inactive | – | – | – |
| CC(C)(C)c1ccc(Cn2nc(-c3ccc(Cl)cc3)cc2C(=O)NCCc2ccccc2)cc1 | inactive | – | – | – | 59.32% | 44.46% | inactive | Active | – | Active | Active | Active |
| COc1cccc(CCNC(=O)c2cc(-c3ccc(Cl)cc3)nn2Cc2ccc(C(C)(C)C)cc2)c1 | inactive | – | – | – | 45.52% | 24.07% | inactive | Active | 10.43% | Active | Active | Active |
| CC(C)(C)c1ccc(Cn2nc(-c3ccccc3)cc2C(=O)NCCc2ccc(F)cc2)cc1 | – | – | – | – | inactive | inactive | – | inactive | inactive | – | – | – |
| CC(C)(C)c1ccc(Cn2nc(-c3ccc(Cl)cc3)cc2C(=O)NCCc2ccccc2F)cc1 | inactive | Active | – | Active | Active | Active | inactive | Active | Active | Active | – | – |
| COc1cccc(CCNC(=O)c2cc(-c3ccccc3)nn2Cc2ccc(C(C)(C)C)cc2)c1 | – | – | – | – | inactive | inactive | – | inactive | inactive | – | – | – |
| CC(C)(C)c1ccc(Cn2nc(-c3ccccc3)cc2C(=O)NCCc2ccccc2F)cc1 | – | – | – | – | inactive | inactive | – | inactive | inactive | – | – | – |
